The values that follow come from ChEMBL document CHEMBL3244229, “Nonsteroidal antiinflammatory agents. 1. 5-Alkoxy-3-biphenylylacetic acids and related compounds as new potential antiinflammatory agenst” (J Med Chem, 1977).

The test system of one data set is Rattus norvegicus. The experiment in a line: Antiinflammatory activity in Wistar rat assessed as inhibition of carrageenan-induced paw edema administered 30 mins prior challenge measured after 3 hrs. It is filed as functional. The method, boiled down:
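Rats were dosed orally. Thirty minutes later, 1% carrageenan was injected subcutaneously into the plantar surface of the hind paw, and paw volume was remeasured 3 h afterward. Percent inhibition came from comparing the volume increase against a control group. ED50 (dose giving 50% inhibition) was derived from least-squares probit response vs log dose regression.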

Data set [1] is described as follows: Acute toxicity in ip dosed ddY mouse measured after 168 hrs. It is filed as organism-based. The settings on record: in vivo. The method, boiled down: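 Male ddY mice, four per group, given a single ip injection; deaths assessed 168 h after dosing. LD50 calculated by the method of Weil.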
Another data set has as its system Mus musculus. Description: Analgesic activity in ip dosed ddY mouse assessed as prevention of pseudoavoidance reflex co-administered with 5 mg/kg, sc morphine hydrochloride by tail pinch method. It is filed as functional. In a few lines: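 Groups of eight male ddY mice (25–30 g) got the compound ip as a suspension in 0.5% CMC, together with a threshold dose of morphine hydrochloride (5 mg/kg sc). The read-out was prevention of pseudoavoidance reflexes (biting, squeaking, looking backward) after tail pinching with forceps. ED50 was calculated by the Litchfield–Wilcoxon method.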

Each structure is given as a SMILES string.

For the compound `COc1cc(CC(=O)O)cc(C(C)C)c1`, the median effective dose (ED50) (as a rule, the dose at which the effect has come halfway, by size or by number of responders) in the data set with Rattus norvegicus was more than 100 mg/kg. For the same compound, the median lethal dose (LD50) – broadly, the dose expected to kill half of the subjects tested – at 168 h in data set [1] came out at 1600 mg/kg.
For the compound `CCCCOc1cc(C)cc(CC(=O)O)c1`, the median effective dose (ED50) with Rattus norvegicus was more than 100 mg/kg. Further, the LD50 at 168 h in data set [1] worked out at 673 mg/kg.
For `COc1cc(CC(=O)O)cc(C2CCCCC2)c1`, in that order: more than 100 mg/kg and 564 mg/kg.
The like results for `COc1cc(CC(=O)O)cc(-c2ccc(F)cc2)c1` were, in that order, 50 mg/kg and 565 mg/kg.
For `COc1cc(CC(=O)O)cc(-c2ccc(Cl)cc2Cl)c1`, in that order: 70 mg/kg and 336 mg/kg.
Regarding `COc1cc(CC(=O)O)cc(-c2ccc(C)cc2)c1`, in the data set on Rattus norvegicus, the 50% effective dose (ED50) was more than 100 mg/kg. Moreover, the 50% lethal dose (LD50) at 168 h in data set [1] came out at 566 mg/kg.
Turning to `Cc1cc(CC(=O)O)cc(OCC(C)C)c1`, the median effective dose (ED50) in the data set on Rattus norvegicus is more than 100 mg/kg. The compound also displayed an LD50 at 168 h in data set [1] of 1000 mg/kg.
Take `COc1ccc(-c2cc(CC(=O)O)cc(OC)c2)cc1`: the ED50 is more than 100 mg/kg in the data set with Rattus norvegicus and 165 mg/kg in the data set with Mus musculus. The same compound came in with a 50% lethal dose (LD50) at 168 h in data set [1] of 636 mg/kg.
`COc1cc(C)cc(CC(=O)O)c1`: in the data set on Rattus norvegicus, the 50% effective dose (ED50) is more than 100 mg/kg. The same compound registered an LD50 at 168 h in data set [1] of 673 mg/kg.
For `O=C(O)Cc1cc(O)cc(-c2ccc(Cl)cc2)c1`, in that order: more than 100 mg/kg and 141 mg/kg.
For `COc1cc(CC(=O)O)cc(-c2ccccc2)c1`, in that order: 60 mg/kg and 566 mg/kg.
For `COC(=O)Cc1cc(O)cc(-c2ccc(Cl)cc2)c1`, the median effective dose (ED50) with Rattus norvegicus is more than 100 mg/kg. The 50% lethal dose (LD50) at 168 h in data set [1] was more than 1600 mg/kg.
As for `CCOc1cc(CC(=O)O)cc(-c2ccccc2)c1`, the ED50 with Rattus norvegicus is more than 100 mg/kg. In data set [1], this compound yielded a median lethal dose (LD50) at 168 h of 400 mg/kg.
As to `CCCOc1cc(CC(=O)O)cc(-c2ccccc2)c1`, the ED50 with Rattus norvegicus is more than 100 mg/kg. The compound also registered a 50% lethal dose (LD50) at 168 h in data set [1] of 475 mg/kg.
For `CCCCOc1cc(CC(=O)O)cc(-c2ccccc2)c1`, in that order: more than 100 mg/kg and more than 1600 mg/kg.
The like results for `CC(C)COc1cc(CC(=O)O)cc(-c2ccccc2)c1` were, in that order, more than 100 mg/kg and 566 mg/kg.
For `CCCCCOc1cc(CC(=O)O)cc(-c2ccccc2)c1`, in that order: more than 100 mg/kg and 1130 mg/kg.
`CCOc1cc(CC(=O)O)cc(-c2ccc(Cl)cc2)c1`: the 50% effective dose (ED50) in the data set on Rattus norvegicus is 51 mg/kg. Also, in data set [1], the 50% lethal dose (LD50) at 168 h was found to be 284 mg/kg.
With `CCCOc1cc(CC(=O)O)cc(-c2ccc(Cl)cc2)c1`, the 50% effective dose (ED50) in the data set with Rattus norvegicus amounted to 97 mg/kg. The compound also came in with an LD50 at 168 h in data set [1] of 400 mg/kg.
Turning to `CCCCOc1cc(CC(=O)O)cc(-c2ccc(Cl)cc2)c1`, the 50% effective dose (ED50) in the data set with Rattus norvegicus is more than 100 mg/kg. Moreover, the LD50 at 168 h in data set [1] came out at 237 mg/kg.
With `CC(C)COc1cc(CC(=O)O)cc(-c2ccc(Cl)cc2)c1`, in the data set with Rattus norvegicus, the 50% effective dose (ED50) is more than 100 mg/kg. The compound further had an LD50 at 168 h in data set [1] of 139 mg/kg.
For `CCCCCOc1cc(CC(=O)O)cc(-c2ccc(Cl)cc2)c1`, in that order: more than 100 mg/kg and 475 mg/kg.
For the compound `CCOC(=O)Cc1cc(O)cc(-c2ccc(Cl)cc2)c1`, the ED50 in the data set with Rattus norvegicus was more than 100 mg/kg. In data set [1], this compound registered an LD50 at 168 h of more than 1600 mg/kg.
With `COc1cc(CCO)cc(-c2ccc(Cl)cc2)c1`, the ED50 in the data set on Rattus norvegicus was found to be 47 mg/kg. For the same compound, in data set [1], the LD50 at 168 h is 673 mg/kg.
For `COc1cc(CCC(=O)O)cc(-c2ccc(Cl)cc2)c1`, in that order: more than 100 mg/kg and 284 mg/kg.
With `COc1cc(CC(N)=O)cc(-c2ccc(Cl)cc2)c1`, the ED50 in the data set with Rattus norvegicus is more than 100 mg/kg. The compound further came in with a 50% lethal dose (LD50) at 168 h in data set [1] of more than 1600 mg/kg.
As for `COc1cc(CC(=O)NO)cc(-c2ccc(Cl)cc2)c1`, the ED50 with Rattus norvegicus is more than 100 mg/kg. In data set [1], the 50% lethal dose (LD50) at 168 h is more than 1600 mg/kg.
Regarding `COC(=O)Cc1cc(OC)cc(-c2ccc(Cl)cc2)c1`, the ED50 with Rattus norvegicus came out at 35 mg/kg. Also, the median lethal dose (LD50) at 168 h in data set [1] was determined as 1600 mg/kg.
For `CCOC(=O)Cc1cc(OC)cc(-c2ccc(Cl)cc2)c1`, in that order: 29 mg/kg and 1130 mg/kg.
For `COC(=O)Cc1cc(OC(C)=O)cc(-c2ccc(Cl)cc2)c1`, in that order: more than 100 mg/kg and more than 1600 mg/kg.
For `COC(=O)Cc1cc(OS(C)(=O)=O)cc(-c2ccc(Cl)cc2)c1`, in that order: more than 100 mg/kg and 1130 mg/kg.
Consider `COc1cc(C(=O)O)cc(-c2ccc(Cl)cc2)c1`, for which, in the data set on Rattus norvegicus, the 50% effective dose (ED50) is more than 100 mg/kg. The compound further gave a 50% lethal dose (LD50) at 168 h in data set [1] of 1130 mg/kg.
For the compound `COc1cc(CC(=O)O)cc(-c2ccccc2Cl)c1`, the ED50 in the data set on Rattus norvegicus was found to be 39 mg/kg; in the data set on Mus musculus, 195 mg/kg. In data set [1], this compound displayed an LD50 at 168 h of 252 mg/kg.
On to `COc1cccc(CC(=O)O)c1`, for which the ED50 in the data set on Rattus norvegicus was more than 100 mg/kg. The compound further came in with an LD50 at 168 h in data set [1] of 504 mg/kg.
Take `COc1cc(CC(=O)O)cc(-c2ccc(Cl)cc2)c1`: the 50% effective dose (ED50) in the data set on Rattus norvegicus was determined as 11 mg/kg; in the data set on Mus musculus, 38 mg/kg. This compound also registered an LD50 at 168 h in data set [1] of 570 mg/kg.
For `CC(C)Cc1ccc(C(C)C(=O)O)cc1` (stereo unspecified) [IBUPROFEN], in that order: 25 mg/kg, 69 mg/kg and 336 mg/kg.
